Results on ten compounds are retold here after PMC5866228 (Journal of natural products, 2018).

SMILES strings stand for the structures. Several values for one entry are separate records, joined by “and”; a condition that tells them apart may be missing. Equal values may be shown once. Entries after “also recorded” stand apart in the source; their conditions may differ.

A short description of one series: Initial dose tolerance. The note with it: systemic (ip), drug-sensitive or -resistant xenograft models. Type of series: in vivo, mice.
The conditions of series [1]: compared to 3; cited from earlier work.
For series [2] the following is noted: plasma / in vivo; cited from earlier work.
Series [3] addresses T1, purified porcine brain tubulin (Sus scrofa, UniProt P02554). Kind of series: Tubulin polymerization, turbidimetric at 340 nm. Type of series: biochemical. As to conditions: 5 μM compound, tubulin 2 mg/mL, 37°C. In short, it runs like this: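 Test compound at 5 μM, a reference taccalonolide at 5−20 μM, or vehicle (1% EtOH). Samples were prepared on ice, then warmed to 37 °C to start polymerization. Rate and extent were followed turbidimetrically at 340 nm.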

Series [4] is described as follows: Hydrolytic stability in aqueous solution. The series is classed as physicochemical. As to conditions: 10 mg in 1:1 EtOH-PBS, 36 h, room temperature. A digest of the protocol: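 Test compound stirred in 1× PBS–EtOH; the mixture was then vacuum-dried and extracted with CH3CN. The hydrolysis product was isolated by semipreparative C18 HPLC eluted with 60−100% CH3CN/H2O containing 0.1% formic acid. Isolated yield was the read-out.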

Series [5] has as its system NCI/ADR-RES drug-resistant xenograft. Type of series: in vivo. The note with it: for days with statistically significant effects vs paclitaxel-treated tumors / tumor growth following the first drug administration on day 0: intratumoral; for first day of statistically significant difference vs vehicle-treated tumors: intratumoral 20 μg on days 0, 3, 6, 10, 14, two-way ANOVA, Tukey; for persistence of antitumor efficacy after the final dose: intratumoral injection, paclitaxel-resistant tumor; for tumor growth following the first drug administration on day 0: 20 μg 21 or 26, 40 μg paclitaxel.

The test system is the same in series [6]. The note with it: systemic administration; no reference given; cited from earlier work.
Series [7] concerns HeLa cervical cancer cell line. As to conditions: cited from earlier work.
The conditions of series [8]: aqueous conditions; cited from earlier work.
The target of series [9] is T1, purified porcine brain tubulin. As to conditions: cited from earlier work.

T1 sequence (P02554 whole entry): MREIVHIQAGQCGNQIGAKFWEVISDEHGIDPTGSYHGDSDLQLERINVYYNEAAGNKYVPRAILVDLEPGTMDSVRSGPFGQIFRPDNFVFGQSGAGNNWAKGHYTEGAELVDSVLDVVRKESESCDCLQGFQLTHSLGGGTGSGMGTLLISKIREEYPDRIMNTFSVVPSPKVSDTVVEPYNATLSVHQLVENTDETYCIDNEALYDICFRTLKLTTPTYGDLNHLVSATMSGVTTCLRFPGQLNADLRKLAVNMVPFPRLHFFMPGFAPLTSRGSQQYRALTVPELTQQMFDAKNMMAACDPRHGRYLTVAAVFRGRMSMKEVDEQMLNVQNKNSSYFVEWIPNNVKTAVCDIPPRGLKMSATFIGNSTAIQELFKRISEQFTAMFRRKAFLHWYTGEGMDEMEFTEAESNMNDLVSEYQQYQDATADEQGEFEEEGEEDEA
T1 sequence (P02550 whole entry partner): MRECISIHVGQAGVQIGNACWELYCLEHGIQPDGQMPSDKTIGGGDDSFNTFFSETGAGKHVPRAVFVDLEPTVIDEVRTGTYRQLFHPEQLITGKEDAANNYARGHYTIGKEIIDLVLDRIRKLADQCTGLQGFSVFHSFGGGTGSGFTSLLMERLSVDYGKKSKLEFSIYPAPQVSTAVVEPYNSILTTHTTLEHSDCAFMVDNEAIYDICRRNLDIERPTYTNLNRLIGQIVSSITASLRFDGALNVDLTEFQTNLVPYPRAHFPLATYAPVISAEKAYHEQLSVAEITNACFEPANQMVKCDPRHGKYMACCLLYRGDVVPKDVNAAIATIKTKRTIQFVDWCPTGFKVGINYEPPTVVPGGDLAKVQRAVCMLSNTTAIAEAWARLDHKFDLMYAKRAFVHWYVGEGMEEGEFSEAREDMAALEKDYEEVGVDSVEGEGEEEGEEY

`CC(=O)O[C@H]1[C@H]2[C@H]([C@@H]3[C@@H](OC(=O)C(C)(C)C)[C@@H]4[C@H]([C@H](C)[C@H]5O[C@]56OC(=O)[C@@](C)(O)[C@]46C)[C@@]3(C)[C@H]1OC(C)=O)[C@@H](O)C(=O)[C@H]1C[C@@H]3O[C@@H]3[C@H](OC(C)=O)[C@]21C` [Compound 22]: in the series “Initial dose tolerance”, the “antitumor effects during MTD evaluations” value is given as “lack of observable antitumor effects”.

`CC(=O)O[C@H]1[C@H]2[C@H]([C@@H]3[C@@H](O)[C@@H]4[C@H]([C@H](C)[C@H]5O[C@]56OC(=O)[C@@](C)(O)[C@]46C)[C@@]3(C)[C@H]1OC(C)=O)[C@@H](O)C(=O)[C@H]1C[C@@H]3O[C@@H]3[C@H](OC(C)=O)[C@]21C` [Compound 4, taccalonolide AJ]: in [1], the microsomal clearance entry was “higher microsomal clearance; also recorded: increased rate of microsomal clearance as compared to 3”. For the same compound, in series [2], the half-life entry is “lower in vivo half-life; also recorded: shorter plasma half-life”.

As to `CC(=O)O[C@H]1[C@H]2[C@H]([C@@H]3[C@@H](O)[C@@H]4[C@H]([C@H](C)[C@H]5O[C@]56OC(=O)[C@@](C)(O)[C@]46C)[C@@]3(C)[C@H]1OC(C)=O)[C@@H](OC(=O)C(C)(C)C)C(=O)[C@H]1C[C@@H]3O[C@@H]3[C@H](OC(C)=O)[C@]21C` [Compound 27], the “extent of tubulin polymerization compared with 4” value (shortened to “extent … compared with 4”) in series [3] is given as “comparable levels of tubulin polymerization compared to an equivalent concentration of 4”.

Take `CC(=O)O[C@H]1[C@H]2[C@H]([C@@H]3[C@@H](OC(=O)c4ccc5c(c4)C(=O)c4ccccc4C5=O)[C@@H]4[C@H]([C@H](C)[C@H]5O[C@]56OC(=O)[C@@](C)(O)[C@]46C)[C@@]3(C)[C@H]1OC(C)=O)[C@@H](O)C(=O)[C@H]1C[C@@H]3O[C@@H]3[C@H](OC(C)=O)[C@]21C` [Compound 24]: the “hydrolysis to 4, yield” value in [4] is 67.4% and 67%.

Turning to `CC(=O)O[C@H]1[C@H]2[C@H]([C@@H]3[C@@H](O)[C@@H]4[C@H]([C@H](C)[C@H]5O[C@]56OC(=O)[C@@](C)(O)[C@]46C)[C@@]3(C)[C@H]1OC(C)=O)[C@@H](OC(=O)CC(C)C)C(=O)[C@H]1C[C@@H]3O[C@@H]3[C@H](OC(C)=O)[C@]21C` [Compound 26], the “extent … compared with 4” value in series [3] was “greater extent of tubulin polymerization than equivalent concentrations of 4”. Besides, the “antitumor effects during MTD evaluations” value in the series “Initial dose tolerance” is reported as “lack of observable antitumor effects”. The “growth of tumors with smaller initial volumes (130 – 233 mm^3)” value in [5] (four tumors, intratumoral 20 μg) is listed as “did not increase in size even by day 54”. In series [5], the “days with statistically significant effects vs paclitaxel-treated tumors” value was 12 to 14 days, the “first day of statistically significant difference vs vehicle-treated tumors” value stood at 12 days, the “persistence of antitumor efficacy after the final dose” value was “at least 30 days” and the “tumor growth following the first drug administration on day 0” value is reported as “abruptly slowed”.

Consider `CC(=O)O[C@@H]1[C@H]2[C@H]3[C@H]([C@H](OC(C)=O)[C@H](OC(C)=O)[C@]2(C)[C@H]2[C@H](C)[C@H]4O[C@]45OC(=O)[C@@](C)(O)[C@]5(C)[C@H]12)[C@]1(C)[C@H](C[C@@H]2O[C@@H]2[C@@H]1OC(C)=O)C(=O)[C@@H]3O` [Compound 3, taccalonolide AF], for which, in [6], the “efficacy in the taxane-resistant model” value was “has efficacy in this taxane-resistant model with systemic administration”. Besides, in [7], the “potency relative to 1” value is “over 200 fold”. Further, the “hydrolysis of C-15 acetoxy group” value in [8] is on record as “readily hydrolyzed to generate 4 under aqueous conditions”. The “effect on polymerization of purified tubulin” value in [9] is given as “directly stimulates the polymerization of purified tubulin”.

Consider `CC(=O)O[C@H]1[C@H]2[C@H]([C@@H]3[C@@H](OC(=O)C(C)C)[C@@H]4[C@H]([C@H](C)[C@H]5O[C@]56OC(=O)[C@@](C)(O)[C@]46C)[C@@]3(C)[C@H]1OC(C)=O)[C@@H](O)C(=O)[C@H]1C[C@@H]3O[C@@H]3[C@H](OC(C)=O)[C@]21C` [Compound 20], for which the “extent … compared with 4” value in series [3] is on record as “comparable levels of tubulin polymerization compared to an equivalent concentration of 4”. Also, the “antitumor effects during MTD evaluations” value in the series “Initial dose tolerance” is listed as “lack of observable antitumor effects”.

Take `CC(=O)O[C@H]1[C@H]2[C@H]([C@@H]3[C@@H](OC(=O)CC(C)C)[C@@H]4[C@H]([C@H](C)[C@H]5O[C@]56OC(=O)[C@@](C)(O)[C@]46C)[C@@]3(C)[C@H]1OC(C)=O)[C@@H](O)C(=O)[C@H]1C[C@@H]3O[C@@H]3[C@H](OC(C)=O)[C@]21C` [Compound 21]: in series [3], the “extent … compared with 4” value is recorded as “greater extent of tubulin polymerization than equivalent concentrations of 4”. For the same compound, the “antitumor effects during MTD evaluations” value in the series “Initial dose tolerance” is given as “lack of observable antitumor effects”. The “first day on which a tumor reached 1,500 mm^3” value in series [5] (31 days after the final dose, intratumoral 20 μg) turned out to be 45 days. Also, in series [5], the “days with statistically significant effects vs paclitaxel-treated tumors” value fell in the range of 12 to 14 days, the “first day of statistically significant difference vs vehicle-treated tumors” value stood at 10 days, the “persistence of antitumor efficacy after the final dose” value is reported as “at least 30 days” and the “tumor growth following the first drug administration on day 0” value was “abruptly slowed”.

In the case of `CC(=O)O[C@H]1C(=O)[C@@]2(C)[C@H]([C@H](OC(=O)c3ccccc3)[C@]3(O)C[C@H](OC(=O)[C@H](O)[C@@H](NC(=O)c4ccccc4)c4ccccc4)C(C)=C1C3(C)C)[C@]1(OC(C)=O)CO[C@@H]1C[C@@H]2O` [paclitaxel, reference compound], the “tumor growth rate compared with vehicle up to day 14” value in series [5] (intratumoral 40 μg) is on record as “not different statistically”. In series [5], the “tumor growth following the first drug administration on day 0” value is recorded as “unaffected”.

For the compound `CC(=O)O[C@H]1[C@H]2[C@H]([C@@H]3[C@@H](OC(=O)C4CC4)[C@@H]4[C@H]([C@H](C)[C@H]5O[C@]56OC(=O)[C@@](C)(O)[C@]46C)[C@@]3(C)[C@H]1OC(C)=O)[C@@H](O)C(=O)[C@H]1C[C@@H]3O[C@@H]3[C@H](OC(C)=O)[C@]21C` [Compound 19], in series [3], the “extent … compared with 4” value is reported as “comparable levels of tubulin polymerization compared to an equivalent concentration of 4”. Moreover, the “antitumor effects during MTD evaluations” value in the series “Initial dose tolerance” is on record as “lack of observable antitumor effects”.
